Experimental findings from ChEMBL document CHEMBL3779892, “Increasing the binding affinity of VEGFR-2 inhibitors by extending their hydrophobic interaction with the active site: Design, synthesis and biological evaluation of 1-substituted-4-(4-methoxybenzyl)phthalazine derivatives” (Eur J Med Chem, 2016) are described below.

Molecules are shown by their SMILES.

What all share (assay type): functional
One assay has as its system CCRF-CEM. The assay is described as follows: Growth inhibition of human CCRF-CEM cells at 10 uM after 48 hrs by sulforhodamine B assay. As to conditions: read-out: GI. In a few lines: (§1)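 Run at NCI on the 60-line panel. Cells grown in RPMI 1640 with 5% FBS and 2 mM L-glutamine, plated at 5000–40,000 cells/well by doubling time, and held 24 h at 37 °C before dosing. Drug (DMSO stock) given at a single final 10 µM in triplicate wells for 48 h. Adherent cells fixed with cold TCA (10% final), suspension cells with 16% TCA. SRB stain read at 515 nm. Percent growth from Tz, C and Ti.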
(In general: The SRB assay estimates cell density from bound dye.)

A short description of assay [1]: Growth inhibition of human MOLT4 cells at 10 uM after 48 hrs by sulforhodamine B assay. As to conditions: MOLT-4, 48 h, read-out: GI. In a few lines:
as §1

In the next assay the test system is SR. The assay is described as follows: Growth inhibition of human SR cells at 10 uM after 48 hrs by sulforhodamine B assay. As to conditions: read-out: GI. In a few lines:
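NCI-60 screen. Cells were grown in RPMI 1640 with 5% FBS and 2 mM L-glutamine, plated at 5000–40,000 cells/well and held 24 h at 37 °C, 5% CO2. Single 10 µM final dose from DMSO stock, triplicate wells, 48 h. Settled cells were fixed with 80% TCA (16% final) and stained with 0.4% SRB. Dye was solubilized in 10 mM Tris and read at 515 nm. Growth was calculated against time-zero and untreated wells.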

The next assay has as its system A549. Put plainly: Growth inhibition of human A549 cells at 10 uM after 48 hrs by sulforhodamine B assay. As to conditions: A549, 48 h, read-out: GI. In a few lines: as §1
A short description of assay [2]: Growth inhibition of human HOP62 cells at 10 uM after 48 hrs by sulforhodamine B assay. The conditions noted are these: HOP-62, 48 h, read-out: GI. A digest of the protocol: as §1
A short description of assay [3]: Growth inhibition of human HCC2998 cells at 10 uM after 48 hrs by sulforhodamine B assay. The conditions noted are these: HCC 2998, 48 h, read-out: GI. A digest of the protocol: as §1
The nature of assay [4]: Growth inhibition of human HCT116 cells at 10 uM after 48 hrs by sulforhodamine B assay. The conditions noted are these: HCT-116, 48 h, read-out: GI. In a few lines: as §1
Assay [5] is described as follows: Growth inhibition of human SW620 cells at 10 uM after 48 hrs by sulforhodamine B assay. The conditions noted are these: SW-620, 48 h, read-out: GI. In a few lines:
(§2)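 NCI-60 panel, adherent cells grown in RPMI 1640 with 5% FBS and 2 mM L-glutamine, plated at 5000–40,000 cells/well and preincubated 24 h at 37 °C, 5% CO2. 10 µM final compound from DMSO stock, triplicate wells, 48 h. Fixed with cold TCA (10% final, 60 min, 4 °C) and stained with 0.4% SRB. Absorbance read at 515 nm; growth calculated against time-zero and control wells.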

Assay [6] is described as follows: Growth inhibition of human SF539 cells at 10 uM after 48 hrs by sulforhodamine B assay. The conditions noted are these: SF-539, 48 h, read-out: GI. A digest of the protocol:
as §1

The subject of the next assay is M14. The assay is described as follows: Growth inhibition of human M14 cells at 10 uM after 48 hrs by sulforhodamine B assay. The conditions noted are these: M14, 48 h, read-out: GI. A digest of the protocol:
as §1

Another assay relates to MDA-MB-435. Put plainly: Growth inhibition of human MDA-MB-435 cells at 10 uM after 48 hrs by sulforhodamine B assay. As to conditions: MDA-MB-435, 48 h, read-out: GI. In a few lines:
as §1

Another assay has as its system SK-MEL-28. The assay is described as follows: Growth inhibition of human SK-MEL-28 cells at 10 uM after 48 hrs by sulforhodamine B assay. The conditions noted are these: SK-MEL-28, 48 h, read-out: GI. In a few lines: as §1
Assay [7] is described as follows: Growth inhibition of human UACC257 cells at 10 uM after 48 hrs by sulforhodamine B assay. As to conditions: UACC-257, 48 h, read-out: GI. A digest of the protocol: as §2
The nature of assay [8]: Growth inhibition of human UACC62 cells at 10 uM after 48 hrs by sulforhodamine B assay. As to conditions: UACC-62, 48 h, read-out: GI. In a few lines: as §2
A short description of assay [9]: Growth inhibition of human SKOV3 cells at 10 uM after 48 hrs by sulforhodamine B assay. As to conditions: SK-OV-3, 48 h, read-out: GI. A digest of the protocol: as §1
Assay [10] is described as follows: Growth inhibition of human Caki1 cells at 10 uM after 48 hrs by sulforhodamine B assay. As to conditions: CAKI-1, 48 h, read-out: GI. A digest of the protocol:
as §1

The nature of assay [11]: Growth inhibition of human RXF393 cells at 10 uM after 48 hrs by sulforhodamine B assay. The conditions noted are these: RXF 393, 48 h, read-out: GI. A digest of the protocol: as §1
For the next assay, the system named is SN12C. Put plainly: Growth inhibition of human SN12C cells at 10 uM after 48 hrs by sulforhodamine B assay. As to conditions: read-out: GI. A digest of the protocol:
as §1

The nature of assay [12]: Growth inhibition of human TK10 cells at 10 uM after 48 hrs by sulforhodamine B assay. The conditions noted are these: TK-10, 48 h, read-out: GI. In a few lines: as §2
Assay [13] in a line: Growth inhibition of human PC3 cells at 10 uM after 48 hrs by sulforhodamine B assay. As to conditions: PC-3, 48 h, read-out: GI. A digest of the protocol:
as §1

The nature of assay [14]: Growth inhibition of human Hs 578T cells at 10 uM after 48 hrs by sulforhodamine B assay. The conditions noted are these: read-out: GI. In a few lines:
as §1

As to `COc1ccc(Cc2nnc(Nc3ccc(Cl)c(C(F)(F)F)c3)c3ccccc23)cc1`, the inhibition of growth at 10 µM is 52% in the assay with CCRF-CEM; 69% in assay [1]; 43% in the assay with SR; 62% with A549; below 30% in assay [2]; 42% in assay [3]. In addition, the inhibition of growth at 10 µM in [4] was 73%; in assay [5] it was below 30%; in assay [6], 42%; with M14, 48%; in the assay on MDA-MB-435, below 30%; in the assay with SK-MEL-28, below 30%. For the same compound, the inhibition of growth at 10 µM was below 30% in assay [7]; 41% in assay [8]; below 30% in [9]; 35% in [10]; 33% in [11]; 46% in the assay with SN12C. Besides, the inhibition of growth at 10 µM was 40% in [12], 61% in assay [13] and 34% in [14].

With `COc1ccc(Cc2nnc(Nc3ccccc3)c3ccccc23)cc1`, the inhibition of growth at 10 µM in the assay on CCRF-CEM was below 30%; in [1] it was below 30%; in the assay with SR, 30%; in the assay on A549, below 30%; in [2], below 30%; in assay [3] it was below 30%. In addition, the inhibition of growth at 10 µM (in assay [4]; in assay [5]; in assay [6]; in the assay with M14; with MDA-MB-435; with SK-MEL-28) was below 30% each time. In addition, the inhibition of growth at 10 µM in assay [7] is below 30%; in [8], below 31%; in [9], below 30%; in assay [10] it was below 30%; in [11], below 30%; in the assay with SN12C, below 30%. Besides, the inhibition of growth at 10 µM in assay [12], in [13] and in [14] was below 30% each time.

As for `COc1ccc(Cc2nnc(Nc3cccc(C(F)(F)F)c3)c3ccccc23)cc1`, the inhibition of growth at 10 µM in the assay on CCRF-CEM was 39%; in assay [1], 60%; with SR, 52%; in the assay on A549, 57%; in [2], below 30%; in assay [3] it was 31%. Moreover, the inhibition of growth at 10 µM in [4] was 56%; in assay [5], below 30%; in [6], 36%; with M14 it was below 30%; in the assay on MDA-MB-435 it was below 30%; in the assay with SK-MEL-28, below 30%. For the same compound, the inhibition of growth at 10 µM in assay [7] was below 30%; in [8] it was 42%; in assay [9] it was below 30%; in assay [10], 32%; in assay [11], 34%; in the assay with SN12C, 46%. Also, the inhibition of growth at 10 µM was below 30% in [12], 49% in assay [13] and below 30% in assay [14].

As for `COc1ccc(Cc2nnc(Nc3ccc(Cl)cc3)c3ccccc23)cc1`, the inhibition of growth at 10 µM in the assay on CCRF-CEM is 46%; in assay [1], 48%; in the assay on SR it was 54%; in the assay with A549, 40%; in assay [2], 40%; in [3], below 30%. The inhibition of growth at 10 µM is 66% in [4]; below 30% in assay [5]; 46% in assay [6]; 47% in the assay with M14; 30% with MDA-MB-435; below 30% in the assay on SK-MEL-28. Also, the inhibition of growth at 10 µM in [7] is below 30%; in assay [8] it was 60%; in assay [9], below 30%; in assay [10], 37%; in assay [11] it was 32%; in the assay on SN12C, 50%. In addition, the inhibition of growth at 10 µM in assay [12] turned out to be 52%; in assay [13] it was 51%; in assay [14], 35%.

Turning to `COc1ccc(Cc2nnc(Nc3cccc(Cl)c3)c3ccccc23)cc1`, the inhibition of growth at 10 µM in the assay with CCRF-CEM is below 30%; in assay [1] it was 37%; with SR it was 43%; in the assay with A549 it was 45%; in assay [2], below 30%; in [3], below 30%. Moreover, the inhibition of growth at 10 µM in [4] is 49%; in [5] it was below 30%; in [6], 35%; with M14, below 30%; in the assay with MDA-MB-435, below 30%; in the assay with SK-MEL-28, below 30%. Also, the inhibition of growth at 10 µM is below 30% in [7]; 39% in assay [8]; below 30% in assay [9]; below 30% in assay [10]; below 30% in assay [11]; 34% in the assay with SN12C. The results for the inhibition of growth at 10 µM in assay [12], in [13] and in [14] were below 30%, 42% and below 30%, respectively.

For `COc1ccc(Cc2nnc(Nc3ccc(C#N)cc3)c3ccccc23)cc1`, the inhibition of growth at 10 µM (in the assay on CCRF-CEM; in assay [1]; with SR; with A549; in assay [2]; in assay [3]) was below 30% each time. Moreover, the inhibition of growth at 10 µM (in assay [4]; in assay [5]; in assay [6]; in the assay on M14; in the assay with MDA-MB-435; with SK-MEL-28) was below 30% in each case. In addition, the inhibition of growth at 10 µM (in assay [7]; in assay [8]; in assay [9]; in assay [10]; in assay [11]; with SN12C) was below 30% each time. Moreover, the inhibition of growth at 10 µM in [12] is below 30%; in assay [13], 34%; in assay [14], below 30%.
